The source of these data is ChEMBL document CHEMBL5107946, “SF5- and SCF3-substituted tetrahydroquinoline compounds as potent bactericidal agents against multidrug-resistant persister Gram-positive bacteria” (RSC Med Chem, 2021).

Series [1] has as its system Staphylococcus aureus. Put plainly: Antibacterial activity against Staphylococcus aureus ATCC 25923 assessed as bacterial growth inhibition incubated for 18 to 20 hrs by CLSI based broth microdilution assay. To be noted: time 18-20 hrs. The class given is functional. The method, boiled down: (§1)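 CLSI broth microdilution; compounds and control antibiotics made up at 10 mg mL−1 in DMSO (stock), serially diluted 1:2 across the plate. Inoculum adjusted to 0.5 McFarland, then diluted 1:100 into wells. Plates incubated static at 37 °C for 18–20 h before MIC read.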
On the technique in general: Broth dilution looks for growth in wells or tubes with falling amounts of substance.

In series [2] the test system is Staphylococcus aureus. In words: Antibacterial activity against methicillin-resistant Staphylococcus aureus USA300 assessed as bacterial growth inhibition incubated for 18 to 20 hrs by CLSI based broth microdilution assay. The conditions noted are these: time 18-20 hrs. Format: functional. The method, boiled down: as §1
In series [3] the test system is Staphylococcus aureus. Put plainly: Antibacterial activity against methicillin-resistant Staphylococcus aureus ATCC 33592 assessed as bacterial growth inhibition incubated for 18 to 20 hrs by CLSI based broth microdilution assay. The class given is functional. The conditions noted are these: time 18-20 hrs. The method, boiled down: as §1
For series [4], the system named is Enterococcus faecalis. Put plainly: Antibacterial activity against Enterococcus faecalis ATCC 29212 assessed as bacterial growth inhibition incubated for 18 to 20 hrs by CLSI based broth microdilution assay. The class given is functional. To be noted: time 18-20 hrs. A digest of the protocol: as §1
In series [5] the test system is Enterococcus faecalis. Put plainly: Antibacterial activity against vancomycin-resistant Enterococcus faecalis ATCC 51575 assessed as bacterial growth inhibition incubated for 18 to 20 hrs by CLSI based broth microdilution assay. To be noted: time 18-20 hrs. The class given is functional. The method, boiled down:
as §1

For series [6], the system named is Staphylococcus aureus. Put plainly: Bactericidal activity against Staphylococcus aureus ATCC 25923 assessed as reduction in colony forming unit incubated for 20 hrs. The class given is functional. A digest of the protocol:
(§2)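 Follows the broth microdilution MIC plate. 4 μL taken from each well without growth, spotted in duplicate on tryptic soy agar and incubated static at 37 °C for 20 h. MBC taken as the concentration giving 99.9% reduction in CFU.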

The subject of series [7] is Staphylococcus aureus. Put plainly: Bactericidal activity against methicillin-resistant Staphylococcus aureus ATCC 33592 assessed as reduction in colony forming unit incubated for 20 hrs. The class given is functional. The method, boiled down:
as §2

Series [8] concerns Enterococcus faecalis. In words: Bactericidal activity against Enterococcus faecalis ATCC 29212 assessed as reduction in colony forming unit incubated for 20 hrs. Format: functional. The method, boiled down: as §2
Series [9] concerns Enterococcus faecalis. In words: Bactericidal activity against vancomycin-resistant Enterococcus faecalis ATCC 51575 assessed as reduction in colony forming unit incubated for 20 hrs. The class given is functional. A digest of the protocol: as §2
A further series relates to Listeria monocytogenes. In words: Bactericidal activity against Listeria monocytogenes ATCC 19115 assessed as reduction in colony forming unit incubated for 20 hrs. The class given is functional. A digest of the protocol: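 MBC: after the MIC assay, 4 μL from wells with no growth were spotted in duplicate on TSA. Plates were incubated static at 37 °C for 20 h. MBC was taken as a 99.9% reduction in CFU.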

Series [10] has as its system Staphylococcus aureus. Put plainly: Antibacterial activity against methicillin-resistant Staphylococcus aureus USA300 (ARLG 1567) assessed as bacterial growth inhibition incubated for 18 to 20 hrs by CLSI based broth microdilution assay. Format: functional. To be noted: time 18-20 hrs. A digest of the protocol:
as §1

Series [11] has as its system Staphylococcus aureus. In words: Antibacterial activity against methicillin-resistant Staphylococcus aureus USA300 (ARLG 1568) assessed as bacterial growth inhibition incubated for 18 to 20 hrs by CLSI based broth microdilution assay. The conditions noted are these: time 18-20 hrs. Format: functional. The method, boiled down: as §1
Series [12] concerns Staphylococcus aureus. In words: Antibacterial activity against methicillin-resistant Staphylococcus aureus USA300 (ARLG 1570) assessed as bacterial growth inhibition incubated for 18 to 20 hrs by CLSI based broth microdilution assay. The class given is functional. To be noted: time 18-20 hrs. A digest of the protocol: as §1
Series [13] deals with Staphylococcus aureus. Put plainly: Antibacterial activity against methicillin-resistant Staphylococcus aureus ST239 (ARLG 1644) assessed as bacterial growth inhibition incubated for 18 to 20 hrs by CLSI based broth microdilution assay. The class given is functional. The conditions noted are these: time 18-20 hrs. A digest of the protocol:
as §1

Series [14] concerns Staphylococcus aureus. In words: Bactericidal activity against methicillin-resistant Staphylococcus aureus ATCC 33592 assessed as reduction in colony forming unit at 1 x MIC incubated for 18 to 24 hrs by Time-kill analysis. Format: functional, organism-based. To be noted: time 18-24 hrs. A digest of the protocol: (§3)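 Log-phase time-kill. Overnight TSB culture diluted 1:1000 and grown to OD600 0.6, then diluted 1 in 10 in TSB (about 2.92 × 10^6 CFU per mL). Exposed at 1× or 4× MIC in triplicate at 37 °C. Samples taken at 0, 2, 4, 8, 12 and 24 h, serially diluted in PBS, plated on TSA in duplicate and counted after 18–20 h.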

Series [15] relates to Staphylococcus aureus. Put plainly: Bactericidal activity against methicillin-resistant Staphylococcus aureus ATCC 33592 assessed as reduction in colony forming unit at 4 x MIC incubated for 18 to 24 hrs by Time-kill analysis. To be noted: time 18-24 hrs. Format: functional, organism-based. The method, boiled down:
as §3

Series [16] has as its system Staphylococcus aureus. Put plainly: Antibacterial activity against methicillin-resistant Staphylococcus aureus USA300 assessed as fold increase in MIC incubated for 30 days by resistance development based broth microdilution assay. The class given is functional. To be noted: time 30 day. The method, boiled down:
(§4)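 Multi-step resistance selection over 30 days. MIC determined first. Each day, 5 μL from the turbid well just below the MIC was diluted 1:1000 in CA-MHB and used as inoculum for the next broth microdilution MIC. Resistance defined as a rise of more than four-fold over the starting MIC.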

Series [17] relates to Staphylococcus aureus. In words: Antibacterial activity against methicillin-resistant Staphylococcus aureus ATCC 33592 assessed as fold increase in MIC incubated for 30 days by resistance development based broth microdilution assay. Format: functional. To be noted: time 30 day. A digest of the protocol: as §4
Series [18] deals with Cell membrane. In words: Induction of cell membrane permeability in Staphylococcus aureus ATCC 25923 at 1 ug/ml incubated for […] by Sytox green based fluorescence method. To be noted: dose 1.0 µg/ml. The method, boiled down:
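Exponential-phase cells (OD600 0.2–0.3) washed three times in PBS and resuspended in PBS + 10% TSB. Sytox green added to 5 μM final and equilibrated 15–30 min in the dark. Fluorescence (ex 504/em 522 nm) read for 10 min baseline, then every 3 min for 3 h after addition. Run in triplicate; 1% Triton X-100 as positive control.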

The test system of series [19] is Cell membrane. Put plainly: Induction of cell membrane permeability in Staphylococcus aureus ATCC 25923 at 2 to 10 ug/ml by DiOC2 dye based flow cytometry assay. To be noted: dose 2-10 µg/ml. A digest of the protocol:
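Exponential-phase cells (OD600 0.2–0.3) treated at 2 or 10 μg mL−1; bithionol 4 μg mL−1 as positive control. Washed twice in PBS and resuspended in buffer. To-PRO 3 iodide (red) and DiOC2 (green) added and cells analysed at once by flow cytometry. Permeabilization read as the red/green ratio.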

The subject of series [20] is Cell membrane. In words: Induction of cell membrane disruption in Staphylococcus aureus ATCC 25923 at 4 ug/ml incubated for 4 hrs by scanning electron microscopy. To be noted: dose 4.0 µg/ml. A digest of the protocol: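 Cells grown overnight in TSB, diluted 1:100 and grown to OD600 0.4, then treated for 4 h; bithionol 10 μg mL−1 as positive control, DMSO as negative control. Fixed in chilled 2.5% glutaraldehyde in 0.1 M cacodylate, post-fixed in 1% OsO4, ethanol-dehydrated, dried with HMDS and platinum-coated. Imaged at 5 kV.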

A further series deals with Erythrocyte. Put plainly: Cytotoxicity against human RBC at 20 ug/ml incubated for 30 mins by spectrophotometric method. The class given is toxicity, cell-based. The conditions noted are these: 0.5 h, dose 20 µg/ml. The method, boiled down:
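Hemolysis of 5% human RBCs exposed to compound at 5–20 μg mL−1 for 30 min at 37 °C. Intact cells were pelleted by centrifugation and supernatant absorbance read at 540 nm. Values are percent of 1% Triton X-100 lysis, with DMSO as negative control. Triplicate.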

Series [21] deals with Enterococcus faecium. In words: Bactericidal activity against vancomycin-resistant Enterococcus faecium ATCC 700221 assessed as reduction in colony forming unit incubated for 20 hrs. To be noted: ATCC 700221, 20 h.
Series [22] relates to Enterococcus faecium. In words: Antibacterial activity against vancomycin-resistant Enterococcus faecium ATCC 700221 assessed as bacterial growth inhibition incubated for 18 to 20 hrs by CLSI based broth microdilution assay.

Values after ≈ are worked out from the molar mass of the structure shown. Active and inactive are the calls of the source.

The term MIC denotes the lowest concentration that inhibits growth of the organism. Broadly, the MBC is the lowest tested concentration that kills the bacteria rather than only halting them.

Turning to `FC(F)(F)c1n[nH]cc1[C@@H]1Nc2ccc(S(F)(F)(F)(F)F)cc2[C@H]2[C@@H]3CC[C@@H](C3)[C@H]21`, the MIC was found to be 2 µg/mL (≈ 4.35 µM) with Staphylococcus aureus [1]; 4 µg/mL (≈ 8.71 µM) with Staphylococcus aureus [2]; 2 µg/mL (≈ 4.35 µM) in the series with Staphylococcus aureus [3]; 4 µg/mL (≈ 8.71 µM) with Enterococcus faecalis [4]; 4 µg/mL (≈ 8.71 µM) in the series on Enterococcus faecalis [5]; 2 µg/mL (≈ 4.35 µM) in the series on Staphylococcus aureus [10]. Besides, the MIC with Staphylococcus aureus [11], in the series on Staphylococcus aureus [12], with Staphylococcus aureus [13] and in the series on Enterococcus faecium [22] was 2 µg/mL (≈ 4.35 µM) throughout. In addition, the MBC with Staphylococcus aureus [6] turned out to be 8 µg/mL (≈ 17.4 µM); with Staphylococcus aureus [7], 4 µg/mL (≈ 8.71 µM); in the series on Enterococcus faecalis [8], 8 µg/mL (≈ 17.4 µM); with Enterococcus faecalis [9] it was 8 µg/mL (≈ 17.4 µM); in the series on Listeria monocytogenes it was 4 µg/mL (≈ 8.71 µM); in the series on Enterococcus faecium [21], 4 µg/mL (≈ 8.71 µM). For the same compound, the outcome in the series on Staphylococcus aureus [14], in the series on Staphylococcus aureus [15], with Cell membrane [18], in the series on Cell membrane [19] and in the series on Cell membrane [20] was Active. Further, the “fold change (FC)” value with Staphylococcus aureus [16] and in the series with Staphylococcus aureus [17] was 1 each time. The Activity result in the series with Erythrocyte is on record as “Non-Toxic”.
